# Experimental data from ChEMBL document CHEMBL1641595, “Molecular modeling based approach, synthesis and in vitro assay to new indole inhibitors of hepatitis C NS3/4A serine protease” (Bioorg Med Chem, 2011).
# Columns and labels:
# Hepacivirus hominis [1] = test: Inhibition of HCV NS3/4A protease at 100 ug/ml after 30 mins
# Outline: (§1)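 Recombinant HCV NS3/4A protease, freshly diluted to 0.5 µg/mL, was combined with test compound in DMSO. The reaction was started with FRET peptide substrate Ac-Asp-Glu-Asp(EDANS)-Glu-Glu-Abu-ψ-[COO]Ala-Ser-Lys(DABCYL)-NH2, diluted 100-fold from a DMSO stock. After 30 min at room temperature (28 °C), fluorescence was read at […]. % inhibition = 100×(Fvehicle−Fsample)/Fvehicle, with both values corrected by subtracting the substrate control.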
# Hepacivirus hominis [2] = test: Inhibition of HCV NS3/4A protease at 50 ug/ml after 30 mins; outline: as §1
# Hepacivirus hominis [3] = test: Inhibition of HCV NS3/4A protease at 10 ug/ml after 30 mins; outline: as §1
# [4] = Inhibition of HCV NS3/4A protease after 30 mins; design: species or system Hepacivirus hominis; outline: as §1
SMILES,inhibition (Hepacivirus hominis [1]) [%],inhibition (Hepacivirus hominis [2]) [%],inhibition (Hepacivirus hominis [3]) [%],IC50 [4] [µg/mL]
O=C(COc1ccc(/C=C/C(=O)c2c[nH]c3ccccc23)cc1)N[C@@H](Cc1ccccc1)C(=O)O,84.7,82.4,53.7,9
N#Cc1cncnc1NC(=O)COc1ccc(/C=C/C(=O)c2c[nH]c3ccccc23)cc1,58.4,29.4,–,> 100
O=C(O)COc1ccc(/C=C/C(=O)c2c[nH]c3ccccc23)cc1,51.8,22.9,–,> 100
O=C(COc1ccc(/C=C/C(=O)c2c[nH]c3ccccc23)cc1)Nc1ncncc1C(=O)O,73.7,57.2,22.4,29
O=C(COc1ccc(/C=C/C(=O)c2c[nH]c3ccccc23)cc1)N[C@@H](Cc1ccc(O)cc1)C(=O)O,83.9,81.2,49.5,12
CC(C)C[C@H](NC(=O)C1(Cc2ccsc2C(=O)O)Cc2ccccc2N1)C(=O)NC(CC(F)F)C(=O)C(=O)O (some centres not stated),–,–,–,0.4
CC(=O)OCCC/C(=C1/SC(=S)N(CC(=O)O)C1=O)c1ccc(Br)cc1,–,–,–,6.4
O=C(COc1ccc(/C=C/C(=O)c2c[nH]c3ccccc23)cc1)N[C@@H](Cc1c[nH]cn1)C(=O)O,78.7,48.5,36.4,21
O=C(COc1ccc(/C=C/C(=O)c2c[nH]c3ccccc23)cc1)N[C@@H](Cc1c[nH]c2ccccc12)C(=O)O,82.9,67.2,44.5,19
O=C(COc1ccc(/C=C/C(=O)c2c[nH]c3ccccc23)cc1)Nc1ccc(C(=O)c2ccccc2C(=O)O)cc1,80.9,72,40.1,19
